From ChEMBL document CHEMBL3124861, “Application of ProTide technology to gemcitabine: a successful approach to overcome the key cancer resistance mechanisms leads to a new agent (NUC-1031) in clinical development” (J Med Chem, 2014)
pEC50, pIC50: −log10 of the molar value. Each block holds one compound with its values, some of them ahead of it. Activity calls are given as the source filed them. The rule behind the calls is not given here.

What was measured:
[1] = test system: CCRF-CEM; assay: Cytostatic activity against human CEM cells after 72 hrs by coulter counter analysis; format: functional, cell-based
How it was run: (§1)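 Tumor cell proliferation assay with murine leukemia and human T-lymphoblast cells. IC50 is the concentration that inhibits proliferation by 50%. Values are means of at least two independent experiments.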

[2] = test system: L1210; assay: Cytostatic activity against mouse L1210 cells after 48 hrs by coulter counter analysis; format: functional, cell-based; details: L1210, 48 h; how it was run: as §1
[3] = test system: BXPC-3; assay: Antitumor activity against human BxPC3 cells xenografted in Balb/c nude mouse assessed as tumor growth inhibition at 0.19 mmol/kg, ip administered every week for 3 weeks; format: functional, organism-based
[4] = Cytotoxicity against human RT112 cells assessed as cell viability by MTT assay in presence of dCK substrate deoxycytidine; format: functional, cell-based; details: RT-112
How it was run: (§2)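 RT112 cancer cells were grown with the test agent, with or without 2′-deoxycytidine as a competing dCK substrate to mimic dCK down-regulation. Viable cells were counted by colorimetric MTT assay, and EC50 was taken as the concentration blocking proliferation by 50%.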

[5] = Cytotoxicity against human PANC1 cells assessed as cell viability by MTT assay in presence of hENT1 inhibitor dipyridamole; format: functional, cell-based; details: PANC-1
How it was run: (§3)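 PANC1 pancreatic cancer cells were grown with the test agent, with or without dipyridamole to block hENT1 nucleoside transport. Viable cells were counted by colorimetric MTT assay, and EC50 was taken as the concentration blocking proliferation by 50%.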

[6] = test system: MIA PaCa-2; assay: Cytostatic activity against human MIAPaCa2 cells after 72 hrs by MTS assay; format: functional, cell-based; details: MIA PaCa-2, 72 h
How it was run: (§4)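 Pancreatic carcinoma cell proliferation assay. IC50 is the concentration that inhibits tumor cell proliferation by 50%. Values are means of at least two independent experiments.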

[7] = test system: MIA PaCa-2; assay: Antitumor activity against human MIAPaCa2 cells xenografted in Balb/c nude mouse assessed as tumor growth inhibition at 0.076 mmol/kg, ip measured on day 7; format: functional, organism-based
[8] = test system: Serum; assay: Prodrug activation in human serum assessed as formation of (S)-2-((((2R,3R,5R)-5-(4-amino-2-oxopyrimidin-1(2H)-yl)-4,4-difluoro-3-hydroxytetrahydrofuran-2-yl)methoxy)oxidophosphorylamino)propanoate at 5 mg measured after 5.5 hrs by [31P]-NMR spectroscopic analysis; format: cell-free
How it was run: (§5)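 The prodrug was incubated in human or rat serum and followed over time by 31P NMR. Metabolites were assigned by chemical shift. Human serum spectra were resolved by Lorentz-Gauss deconvolution.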

[9] = test system: BXPC-3; assay: Cytostatic activity against human BxPC3 cells after 72 hrs by MTS assay; format: functional, cell-based; details: BXPC-3, 72 h; how it was run: as §4
[10] = Prodrug activation assessed as carboxypeptidase Y (unknown origin)-mediated formation of (S)-2-((((2R,3R,5R)-5-(4-amino-2-oxopyrimidin-1(2H)-yl)-4,4-difluoro-3-hydroxytetrahydrofuran-2-yl)methoxy)oxidophosphorylamino)propanoate at 3 mg measured within 12 hrs by [31P]-NMR spectroscopic analysis
How it was run: (§6)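 The prodrug was dissolved in acetone-d6 with Trizma buffer (pH 7.6). A blank spectrum was recorded at 25 °C, then carboxypeptidase Y was added. Conversion was followed by 31P NMR spectra recorded over time, with peaks assigned by chemical shift.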

[11] = Prodrug activation in human MIAPaCa2 cells assessed as formation of dFdCTP after 24 hrs in presence of dCK inhibitor 2T2D; format: cell-based; details: mia paca-2, 24 h
How it was run: (§7)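 Pancreatic cells were exposed to the agent for 24 h, with or without a dCK inhibitor or the hENT1 inhibitor NBTI. Intracellular dFdCTP was measured by UPLC-MS/MS on a C18 column. Elution used a 10 mM ammonium acetate/acetonitrile gradient at 700 μL/min. Detection was by triple-quadrupole heated electrospray, transition m/z 502.0→159.0 at 37 V collision energy.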

[12] = Cytotoxicity against human RT112 cells assessed as cell viability by MTT assay in absence of dCK substrate deoxycytidine; format: functional, cell-based; details: RT-112; how it was run: as §2
[13] = test system: Mus musculus; assay: Toxicity in Balb/c nude mouse xenografted with human MIAPaCa2 cells assessed as change in body weight at 0.19 to 0.076 mmol/kg, ip administered 2 times per week for 2 weeks measured every week during compound treatment relative to vehicle-treated control; format: organism-based, MIA PaCa-2; details: in vivo, 336 h
[14] = Prodrug activation in human BxPC3 cells assessed as formation of dFdCTP after 24 hrs in presence of hENT1 inhibitor NBTI; format: cell-based; details: bxpc-3, 24 h; how it was run: as §7
[15] = Prodrug activation in human MIAPaCa2 cells assessed as formation of dFdCTP after 24 hrs in presence of hENT1 inhibitor NBTI; format: cell-based; details: mia paca-2, 24 h; how it was run: as §7
[16] = Prodrug activation assessed as carboxypeptidase Y (unknown origin)-mediated formation of (2S)-2-((((2R,3R,5R)-5-(4-amino-2-oxopyrimidin-1(2H)-yl)-4,4-difluoro-3-hydroxytetrahydrofuran-2-yl)methoxy)(phenoxy)phosphorylamino)propanoate at 3 mg measured within 10 mins by [31P]-NMR spectroscopic analysis; how it was run: as §6
[17] = Cytotoxicity against human PANC1 cells assessed as cell viability by MTT assay in absence of hENT1 inhibitor dipyridamole; format: functional, cell-based; details: PANC-1; how it was run: as §3
[18] = Prodrug activation assessed as carboxypeptidase Y (unknown origin)-mediated formation of (S)-2-((((2R,3R,5R)-5-(4-amino-2-oxopyrimidin-1(2H)-yl)-4,4-difluoro-3-hydroxytetrahydrofuran-2-yl)methoxy)oxidophosphorylamino)propanoate at 3 mg measured after 10 mins by [31P]-NMR spectroscopic analysis; how it was run: as §6
[19] = test system: Serum; assay: Prodrug activation in rat serum assessed as formation of (S)-2-((((2R,3R,5R)-5-(4-amino-2-oxopyrimidin-1(2H)-yl)-4,4-difluoro-3-hydroxytetrahydrofuran-2-yl)methoxy)oxidophosphorylamino)propanoate at 5 mg measured after 6.5 mins by [31P]-NMR spectroscopic analysis; format: cell-free; how it was run: as §5
[20] = test system: Mus musculus; assay: Toxicity in Balb/c nude mouse xenografted with human BxPC3 cells assessed as change in body weight at 0.19 to 0.076 mmol/kg, ip administered 2 times per week for 2 weeks measured every week during compound treatment; format: organism-based, BXPC-3; details: in vivo, 336 h
[21] = test system: MIA PaCa-2; assay: Antitumor activity against human MIAPaCa2 cells xenografted in Balb/c nude mouse assessed as tumor growth inhibition at 0.19 mmol/kg, ip administered every week for 3 weeks; format: functional, organism-based
[22] = target: Cytidine deaminase (Homo sapiens, UniProt P32320); assay: Drug degradation assessed as recombinant human cytidine deaminase-mediated dFdU formation at 100 uM measured at 30 mins by UV absorption spectroscopic analysis; format: ADME; details: 0.5 h
How it was run: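 The nucleoside or prodrug was incubated with cytidine deaminase for 30 min. Deamination was followed by UV absorbance spectra recorded between 220 and 350 nm.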

[23] = Prodrug activation in human BxPC3 cells assessed as formation of dFdCTP after 24 hrs in presence of dCK inhibitor 2T2D; format: cell-based; details: bxpc-3, 24 h; how it was run: as §7
[24] = Metabolic stability in human liver microsomes assessed as compound remaining at 0.5 uM after 1 hr by HPLC-Ms/Ms analysis; format: ADME; details: read-out: Stability
How it was run: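 Compounds incubated with human liver microsomes for 1 h. Percentage of parent remaining measured.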

[25] = test system: BXPC-3; assay: Ratio of gemcitabine IC50 to compound IC50 for human BxPC3 cells after 72 hrs by MTS assay; format: functional
[26] = test system: MIA PaCa-2; assay: Ratio of gemcitabine IC50 to compound IC50 for human MIAPaCa2 cells after 72 hrs by MTS assay; format: functional
[27] = Half life in human hepatocytes at 1 uM; format: ADME, cell-based, Hepatocyte
How it was run: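 Compounds incubated with human hepatocytes. Half-life determined.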

Sequence of Cytidine deaminase (P32320 whole entry): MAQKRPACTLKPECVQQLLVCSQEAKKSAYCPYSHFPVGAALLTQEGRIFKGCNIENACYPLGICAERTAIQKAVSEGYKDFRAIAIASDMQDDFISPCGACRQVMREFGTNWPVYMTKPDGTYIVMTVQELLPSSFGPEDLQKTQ

SMILES: CCCCCOC(=O)C(C)(C)NP(=O)(OC[C@H]1O[C@@H](n2ccc(N)nc2=O)C(F)(F)[C@@H]1O)Oc1cccc2ccccc12 (stereo partly specified)
pIC50 [1]: 6.89
pIC50 [2]: 6.80

SMILES: C[C@H](NP(=O)(OC[C@H]1O[C@@H](n2ccc(N)nc2=O)C(F)(F)[C@@H]1O)Oc1ccccc1)C(=O)OCc1ccccc1 (stereo partly specified) [FOSGEMCITABINE PALABENAMIDE]
TGI [3]: Active
pEC50 [4]: 9.15
pEC50 [5]: 3.79
pIC50 [6]: 6.36
pIC50 [1]: 7.00
TGI [7]: Active
Drug metabolism [8]: Active
pIC50 [2]: 7.46
pIC50 [9]: 6.82
Drug metabolism [10]: Active
Drug metabolism [11]: Active
pEC50 [12]: 9.70
Activity [13]: < 4%
Drug metabolism [14]: Active
Drug metabolism [15]: Active
Drug metabolism [16]: Active
pEC50 [17]: 3.72
Drug metabolism [18]: Active
Drug metabolism [19]: Active
Activity [20]: Non-toxic
TGI [21]: Active
Stability [22]: Stable
Drug metabolism [23]: Active

SMILES: CC(C)OC(=O)[C@H](C)NP(=O)(OC[C@H]1O[C@@H](n2ccc(N)nc2=O)C(F)(F)[C@@H]1O)Oc1ccccc1 (stereo partly specified)
pIC50 [6]: < 5.30
pIC50 [1]: < 5.30
pIC50 [2]: < 5.30
pIC50 [9]: < 5.30

SMILES: CCCCCCOC(=O)[C@H](C)NP(=O)(OC[C@H]1O[C@@H](n2ccc(N)nc2=O)C(F)(F)[C@@H]1O)Oc1ccccc1 (stereo partly specified)
pIC50 [1]: 7.09
pIC50 [2]: 7.80

SMILES: C[C@H](NP(=O)(OC[C@H]1O[C@@H](n2ccc(N)nc2=O)C(F)(F)[C@@H]1O)Oc1ccccc1)C(=O)OC1CCCCC1 (stereo partly specified)
pIC50 [1]: 6.38
pIC50 [2]: 6.22

pIC50 [6]: 6.24
remaining at 1 h, 0.5 µM [24]: 1%
pIC50 [9]: 6.62
half-life at 1 µM [27]: 1.32 h
SMILES: C[C@H](NP(=O)(OC[C@H]1O[C@@H](n2ccc(N)nc2=O)C(F)(F)[C@@H]1O)Oc1cccc2ccccc12)C(=O)OCc1ccccc1 (stereo partly specified)
pIC50 [1]: 7.00
Ratio IC50 [25]: 2
pIC50 [2]: 7.46
Ratio IC50 [26]: 2
